Published values of several laboratories.
Lines come from different studies, so protocols differ.
Target: Aurora kinase A (AURKA, Homo sapiens, UniProt O14965)
Residues used in one study (O14965 1-403): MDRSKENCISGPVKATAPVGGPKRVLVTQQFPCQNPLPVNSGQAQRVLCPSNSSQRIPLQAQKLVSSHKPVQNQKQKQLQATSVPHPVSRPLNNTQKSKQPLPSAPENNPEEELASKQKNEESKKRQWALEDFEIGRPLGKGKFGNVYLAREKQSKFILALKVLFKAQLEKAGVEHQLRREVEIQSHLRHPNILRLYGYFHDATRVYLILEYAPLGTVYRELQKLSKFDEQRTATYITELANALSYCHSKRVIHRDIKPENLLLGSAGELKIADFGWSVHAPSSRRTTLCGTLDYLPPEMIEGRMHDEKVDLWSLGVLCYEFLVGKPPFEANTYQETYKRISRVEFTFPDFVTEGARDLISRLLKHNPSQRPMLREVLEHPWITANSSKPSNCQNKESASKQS

SMILES | assay | conditions | measurement | result
COc1cc2ncnc(Nc3ccc(Oc4ccccc4)c(C)c3C)c2cc1OC | enzyme activity, inhibitor | 1 µM | inhibition | 13%
CCN(CC)CCNC(=O)c1c(C)[nH]c(/C=C2\C(=O)Nc3ccc(F)cc32)c1C | enzyme activity, inhibitor | 0.1 µM | remaining activity | 83%
Cc1ccc(NC(=O)c2ccc(C)c(C(F)(F)F)c2)cc1C#Cc1nn(C2CCC(O)CC2)c2ncnc(N)c12 (centres unmarked) | cell-free assay | 10 µM | remaining signal | 64%
N#CCCc1ccc2c(c1)-c1[nH]c3ccc([N+](=O)[O-])cc3c1CC(=O)N2 | cell-free assay | 0.5 µM | remaining signal | 78.7%
O=C(Nc1cnc(Oc2ccc(F)cc2)nc1)N1CCc2ncccc2[C@@H]1c1ccc(F)cc1 | cell-free assay, competition with immobilised ligand | 1 µM | remaining binding | 100%
Nc1ncnc2occ(-c3ccc(NC(=O)Nc4cc(C(F)(F)F)ccc4F)cc3)c12 | enzyme activity, inhibitor | 20 µM | remaining activity | 0.1%
CC(C)(O)c1cncc(-c2nc3ccc(F)cc3n2C2CC2)c1 | cell-free assay, competition with immobilised ligand | 1 µM | remaining binding | 94%
CC/C(=N\NC(=O)NCc1cccc(O)c1)c1ccc(O)c(C)c1O | enzyme activity, inhibitor | 0.1 µM | inhibition | 5.9%
Cc1cnc(NC2CCOCC2)nc1-n1cnc(C(=O)NC(CN)c2cc(F)cc(Cl)c2)c1 (centres unmarked) | enzyme activity, inhibitor, radiometric | 1 µM | remaining activity | 48%
COc1cc(Cl)c(C(=O)N[C@@H](CN[C@H]2CC[C@@H](N)CC2)Cc2ccc(C#N)cc2)cc1-c1ccc(CN[C@H](C)c2ccc(C)cc2)o1 | enzyme activity, inhibitor | 1 µM | remaining activity | 98%
Cc1ccc(C(=O)Nc2ccc(CN3CCN(C)CC3)c(C(F)(F)F)c2)cc1C#Cc1cnc2cccnn12 | enzyme activity, inhibitor | 23.5 nM | remaining activity | 97%
N#CC1(c2ccccn2)CCN(Cc2cc(C(=O)N3CCCC3)c(=O)n3ccccc23)CC1 | cell-free assay, competition with immobilised ligand | 1 µM | remaining binding | 90%
COc1cc(Nc2cnc(C#N)c(O[C@H](C)CN(C)C)n2)ncc1-c1cnn(C)c1 | enzyme activity, inhibitor, radiometric | 10 µM | remaining activity | 48%
CC(C)(C)c1nc(-c2cccc(NS(=O)(=O)c3c(F)cccc3F)c2F)c(-c2ccnc(N)n2)s1 | enzyme activity, inhibitor, radiometric | 1 µM | remaining activity | 102%
CCCOc1ccc(OC)c(F)c1C(=O)c1ccc(C(=O)N[C@@H]2CNC[C@H]2NC(=O)c2ccc3[nH]ncc3c2)cc1 | enzyme activity, inhibitor | 10 µM | remaining activity | 33%
C[C@@H]1CCN(C(=O)CC#N)C[C@@H]1N(C)c1ncnc2[nH]ccc12 | cell-free assay, inhibitor | 0.5 µM | remaining signal | 84.1%

SMILES | assay | conditions | measurement | result
CC(C)(O)[C@H]1CC[C@H](Nc2ccc3ncc(-c4cccc(C(F)(F)F)c4)n3n2)CC1 | enzyme activity, inhibitor | 1 µM | remaining activity | 96.1%
Cc1cc(NC(=O)c2cccc3cc(-c4cccc5[nH]nc(N)c45)ccc23)ccc1F | enzyme activity, inhibitor | 0.1 µM | activity vs control | 95%
O=C(Nc1cnn(-c2csc(C(=O)NC3COC3)c2)c1)Nc1c(F)cccc1Cl | enzyme activity, inhibitor | 5 µM | remaining activity | 83.1%
Cc1ccc(Nc2nccc(N(C)c3ccc4c(C)n(C)nc4c3)n2)cc1S(N)(=O)=O | enzyme activity, inhibitor | 0.3 µM | inhibition | 73%
C[C@@H]1CN(c2cc(-c3n[nH]c4ccc(OC5(C)CC5)cc34)ncn2)C[C@H](C)O1 | cell-free assay, competition with immobilised ligand | 0.1 µM | remaining binding | 94%
CC(C)c1ccc(NC(=O)c2cccs2)c(-c2nc3ccccc3[nH]c2=O)c1 | enzyme activity, inhibitor | 1 µM | activity vs control | 83%
Cc1c[nH]c2nccc(Oc3c(F)cc(Nc4cc(Cl)nc(N)n4)cc3F)c12 | cell-free assay, competition with immobilised ligand | 0.1 µM | remaining binding | 94%
CNC(=O)c1cc(Oc2ccc(NC(=O)Nc3ccc(Cl)c(C(F)(F)F)c3)cc2)ccn1 | enzyme activity, inhibitor | 0.3 µM | inhibition | 16%
O=C1Nc2ccc(Cl)cc2C1=Cc1cc(Cl)c(O)c(Cl)c1 | cell-free assay | 0.5 µM | remaining signal | 64.2%
Oc1cccc(-c2nc(N3CCOCC3)c3oc4ncccc4c3n2)c1 | enzyme activity, inhibitor | 10 µM | remaining activity | 92%
CCC(=N\O)/C(C)=C/c1ccc(F)cc1 | cell-free assay, competition with immobilised ligand | 1 µM | remaining binding | 100%
CS(=O)(=O)Nc1cccc(-c2csc(NC(=O)CSc3nc4nccnc4c(=O)n3CCc3ccccc3)n2)c1 | enzyme activity, inhibitor | 10 µM | inhibition | 0%
Cc1cc(NC(=O)c2cccc(S(F)(F)(F)(F)F)c2)cc(-n2ccn3nc(-c4cccnc4)cc23)c1 | cell-free assay, competition with immobilised ligand | 1 µM | remaining binding | 84.9%
CCN(CC)CCNC(=O)c1c(C)[nH]c(/C=C2\C(=O)Nc3ccc(F)cc32)c1C | enzyme activity, inhibitor | 0.3 µM | inhibition | 28%
Cc1[nH]c(/C=C2\C(=O)Nc3ccc(F)cc32)c(C)c1C(=O)N[C@H]1CCN(C(=O)N(C)C)C1 | enzyme activity, inhibitor | 1 µM | remaining activity | 35%
CNC(=O)Nc1ccc2c(c1)CC[C@@]21OC(=O)N(CC(=O)N(Cc2ccc(F)cc2)[C@@H](C)C(F)(F)F)C1=O | cell-free assay, competition with immobilised ligand | 1 µM | remaining binding | 80%
